Measurements pooled from the literature.
Cell line: NCI-H1299
Observed: cell growth or viability

`COc1ccccc1/C=C/CNCC(O)COc1cccc2c1[nH]c1ccccc12` (centres unmarked) has an IC50 of 16.3 µM (CCK-8; 72 h).
The IC50 of `C/C(=N\O)c1ccc(-c2ccc(O)c(C)c2)c(Cl)c1O` is reported as 30.3 µM (MTT; 48 h).
The IC50 of `COc1cc(Nc2nccc(-c3cnn4nc(OC)ccc34)n2)cc(C(F)(F)F)c1` is reported as 0.26 µM (ATP luminescence).
`COc1cc2c(Nc3ccc(NC(=O)c4ccccc4)cc3)ncnc2cc1OCCCN1CCOCC1` gave an IC50 of 1.1 µM (MTS; 48 h).
With `OCc1cn(Cc2ccc(Cl)cc2)c2ccccc12` the IC50 was at least 13 µM (SRB; 72 h).
For `CC(C)C[C@H](NC(=O)[C@H](Cc1ccccc1)NC(=O)c1cnccn1)B(O)O`, the IC50 was 0.0099 µM (ATP luminescence).
For `O=c1[nH]cc(S(=O)(=O)Nc2cccc(-c3nnc(-c4cccc(Cl)c4)o3)c2)c(=O)[nH]1`, the IC50 was 27.6 µM (MTT; 24 h).
The IC50 of `COc1ccccc1/C=C/CNCC(O)COc1ccc2ncccc2c1` (centres unmarked) is reported as over 100 µM (CCK-8; 72 h).
For `OCc1cn(Cc2cccc(Cl)c2)c2ccccc12`, the IC50 was at least 13 µM (SRB; 72 h).
`COc1ccccc1/C=C/CNCC(O)COc1cccc2ncccc12` (centres unmarked) gave an IC50 of 36.6 µM (CCK-8; 72 h).
For `C/C(=N\O)c1ccc(-c2ccc(O)c(Cl)c2)c(Cl)c1O`, the IC50 was 45.8 µM (MTT; 48 h).
